Assay [1] concerns the target T1, CYP6P3 (Anopheles gambiae, UniProt Q8T632).
T1 sequence (Q8T632 1-509): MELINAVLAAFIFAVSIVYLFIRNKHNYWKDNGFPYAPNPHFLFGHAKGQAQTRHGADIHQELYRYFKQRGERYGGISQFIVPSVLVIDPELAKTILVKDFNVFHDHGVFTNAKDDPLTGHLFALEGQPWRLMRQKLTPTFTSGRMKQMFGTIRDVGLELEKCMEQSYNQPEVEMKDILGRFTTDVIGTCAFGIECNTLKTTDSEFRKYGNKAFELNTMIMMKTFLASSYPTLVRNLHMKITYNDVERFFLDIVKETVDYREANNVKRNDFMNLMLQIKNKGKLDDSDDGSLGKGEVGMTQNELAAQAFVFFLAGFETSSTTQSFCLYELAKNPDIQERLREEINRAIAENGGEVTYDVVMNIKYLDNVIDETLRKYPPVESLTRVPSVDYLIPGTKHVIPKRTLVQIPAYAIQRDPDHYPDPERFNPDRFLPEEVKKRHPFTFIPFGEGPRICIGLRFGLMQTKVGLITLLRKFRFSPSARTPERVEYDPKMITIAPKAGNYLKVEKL
T1 sequence (Q86QH5 1-679 partner): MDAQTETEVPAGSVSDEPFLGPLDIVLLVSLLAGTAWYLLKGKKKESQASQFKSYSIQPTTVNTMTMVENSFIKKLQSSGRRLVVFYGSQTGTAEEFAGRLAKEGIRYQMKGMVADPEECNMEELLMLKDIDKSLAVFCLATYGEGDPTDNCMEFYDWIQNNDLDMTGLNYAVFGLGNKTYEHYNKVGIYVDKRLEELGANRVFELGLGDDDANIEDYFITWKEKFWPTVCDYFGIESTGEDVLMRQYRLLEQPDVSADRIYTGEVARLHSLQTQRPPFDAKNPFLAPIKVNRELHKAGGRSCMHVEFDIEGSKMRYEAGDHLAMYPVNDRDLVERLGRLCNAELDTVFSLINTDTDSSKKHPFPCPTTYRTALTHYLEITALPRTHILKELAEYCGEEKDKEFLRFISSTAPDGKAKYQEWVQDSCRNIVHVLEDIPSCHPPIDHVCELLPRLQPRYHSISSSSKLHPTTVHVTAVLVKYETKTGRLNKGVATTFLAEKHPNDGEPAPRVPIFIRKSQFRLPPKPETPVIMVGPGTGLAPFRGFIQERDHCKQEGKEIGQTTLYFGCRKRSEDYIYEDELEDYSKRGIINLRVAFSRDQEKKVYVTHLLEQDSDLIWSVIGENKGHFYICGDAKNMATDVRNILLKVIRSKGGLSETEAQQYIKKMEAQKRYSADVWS
T1 sequence (Q86QH4 1-128 partner): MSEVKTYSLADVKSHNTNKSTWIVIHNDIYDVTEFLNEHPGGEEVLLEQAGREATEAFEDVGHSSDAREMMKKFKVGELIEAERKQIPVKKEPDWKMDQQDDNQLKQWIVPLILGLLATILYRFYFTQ
Nature of the assay: Reciprocal IC50 of CYP6P3 metabolism of PPF and permethrin. It is filed as biochemical. A digest of the protocol:
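CYP6P3 was expressed with AgCPR in E. coli JM109 membranes, with b5 added at 10:1 b5:P450. Reactions ran at 30 °C for 90 min with shaking: 0.1 μM P450, 1.0 μM b5, 0.2 M Tris-HCl pH 7.4, 0.25 mM MgCl2, NADPH-regenerating system. PPF (0–1.6 mM) or permethrin (0–3.2 mM) was titrated against the other at fixed 20 μM. Substrate loss was read by C18 HPLC at 232 nm, triplicate controls.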

The target in a further assay is T2, CYP6Z2 (Anopheles gambiae, UniProt A8I285).
T2 sequence (A8I285 1-492): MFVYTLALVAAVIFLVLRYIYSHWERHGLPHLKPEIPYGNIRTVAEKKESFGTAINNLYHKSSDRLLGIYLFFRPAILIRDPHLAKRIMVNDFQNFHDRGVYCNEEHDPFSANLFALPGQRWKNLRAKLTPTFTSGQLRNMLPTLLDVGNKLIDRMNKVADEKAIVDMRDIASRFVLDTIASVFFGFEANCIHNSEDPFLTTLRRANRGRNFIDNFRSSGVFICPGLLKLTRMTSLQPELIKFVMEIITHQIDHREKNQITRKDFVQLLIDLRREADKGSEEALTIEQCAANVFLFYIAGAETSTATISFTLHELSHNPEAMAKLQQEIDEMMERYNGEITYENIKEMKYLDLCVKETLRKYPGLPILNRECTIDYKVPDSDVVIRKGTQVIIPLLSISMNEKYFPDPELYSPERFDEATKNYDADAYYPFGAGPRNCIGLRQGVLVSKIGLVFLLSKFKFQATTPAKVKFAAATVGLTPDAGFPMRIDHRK
T2 sequence (Q86QH5 1-679 partner): T1 sequence (Q86QH5 1-679 partner)
T2 sequence (Q86QH4 1-128 partner): T1 sequence (Q86QH4 1-128 partner)
Briefly: biochemical.

Assay [2] has as its target T1, CYP6P3. Briefly: biochemical.
The mark [3] stands for this setting: category of inhibition of DEF metabolism.

Molecules are shown by their SMILES. Some results are limits rather than exact numbers.

By IC50 is commonly meant the midpoint of a concentration-inhibition curve. Consider `CC1(C)C(C=C(Cl)Cl)C1C(=O)OCc1cccc(Oc2ccccc2)c1` (mixture of isomers) [Permethrin, 3-phenoxybenzyl (1R,S)-cis,trans-3-(2,2-dichlorovinyl)-2,2-dimethylcyclopropanecarboxylate], for which the concentration for half-maximal inhibition (IC50) was 61.2 µM at CYP6P3 [1], 13.7 µM against CYP6Z2 (IC50 of DEF metabolism), over 10 µM against CYP6Z2 (setting [3]) and 6.77 µM at CYP6P3 [2].
As to `CC(COc1ccc(Oc2ccccc2)cc1)Oc1ccccn1` (centres unmarked) [PPF, pyriproxyfen], the IC50 on CYP6P3 [1] is 92.7 µM; against CYP6Z2 (IC50 of DEF metabolism), 2.23 µM; at CYP6Z2 (setting [3]), 1 to 10 µM; at CYP6P3 [2], 15.8 µM.

The record behind these values is paper PMC6399515 (Insect Biochemistry and Molecular Biology, 2016).
